Test results taken from ChEMBL document CHEMBL3822380, “Simple avarone mimetics as selective agents against multidrug resistant cancer cells” (Eur J Med Chem, 2016).
In brackets after ≈: the same amount, converted by molar mass. Activity calls are given as the source filed them.

How the values were obtained:
[1] = test system: Saccharomyces cerevisiae; assay: Antifungal activity against Saccharomyces cerevisiae ATCC 9763 by broth microdilution method; type: functional
In short: (§1)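 Broth microdilution per NCCLS. Compounds dissolved in DMSO as 10 mg/mL stock, diluted in Mueller Hinton broth (bacteria) or Sabouraud dextrose broth (fungi). Amikacin served as the positive control for bacteria and nystatin for fungi.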

[2] = test system: Candida albicans; assay: Antifungal activity against Candida albicans ATCC 10231 by broth microdilution method; type: functional; in short: as §1
[3] = test system: Aspergillus brasiliensis; assay: Antifungal activity against Aspergillus brasiliensis ATCC 16404 by broth microdilution method; type: functional; in short: as §1
[4] = test system: NCI-H460; assay: Induction of superoxide anion generation in multidrug resistant human NCI-H460 cells at 25 uM after 72 hrs by DHE staining-based flow cytometric analysis relative to control; type: functional, cell-based
In short: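 Seeded as for cell death (50,000 or 100,000 cells/well), treated 72 h at 25 µM, with CDDP 5 µM as control. Adherent cells trypsinized and loaded with 1 µM DHE for 30 min at 37 °C in the dark, then washed twice in PBS. Flow cytometry at ex 488/em 585 nm (FL2-H). Mean fluorescence intensity corrected for autofluorescence and compared with untreated control.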

[5] = test system: HaCaT; assay: Induction of apoptosis in human HaCaT cells assessed as late apoptotic/necrotic cells at 25 uM after 72 hrs by annexin-V/propidium iodide staining-based flow cytometric analysis (reference value: 0.2%); type: cell-based
[6] = test system: NCI-H460; assay: Induction of apoptosis in multidrug resistant human NCI-H460 cells assessed as early apoptotic cells at 25 uM after 72 hrs by annexin-V/propidium iodide staining-based flow cytometric analysis (reference value: 1.1%); type: functional
[7] = test system: NCI-H460; assay: Induction of apoptosis in multidrug resistant human NCI-H460 cells assessed as live cells at 25 uM after 72 hrs by annexin-V/propidium iodide staining-based flow cytometric analysis (reference value: 96.4%); type: functional
[8] = test system: NCI-H460; assay: Induction of apoptosis in multidrug resistant human NCI-H460 cells assessed as dead cells at 25 uM after 72 hrs by annexin-V/propidium iodide staining-based flow cytometric analysis (reference value: 1.5%); type: functional
[9] = test system: NCI-H460; assay: Induction of apoptosis in human NCI-H460 cells assessed as late apoptotic/necrotic cells at 25 uM after 72 hrs by annexin-V/propidium iodide staining-based flow cytometric analysis (reference value: 0.2%); type: functional
[10] = test system: HaCaT; assay: Induction of apoptosis in human HaCaT cells assessed as dead cells at 25 uM after 72 hrs by annexin-V/propidium iodide staining-based flow cytometric analysis (reference value: 2.8%); type: cell-based
[11] = test system: HaCaT; assay: Induction of apoptosis in human HaCaT cells assessed as early apoptotic cells at 25 uM after 72 hrs by annexin-V/propidium iodide staining-based flow cytometric analysis (reference value: 0.2%); type: cell-based
[12] = test system: NCI-H460; assay: Induction of apoptosis in human NCI-H460 cells assessed as dead cells at 25 uM after 72 hrs by annexin-V/propidium iodide staining-based flow cytometric analysis (reference value: 1.2%); type: functional
[13] = test system: NCI-H460; assay: Cytotoxicity against human NCI-H460 cells after 72 hrs by MTT assay; type: functional, cell-based; settings: NCI-H460, 72 h
In short: (§2)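 Seeding in 96-well plates at 1000 (NCI-H460), 2000 (NCI-H460/R) or 4000 (HaCaT) cells/well, treated after 24 h for 72 h. MTT at 0.4 mg/mL final, 4 h at 37 °C. Formazan dissolved in DMSO, absorbance read at 540 nm. Inhibition % = (1 − A treated/A untreated)×100. IC30 and IC50 obtained by linear regression.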

[14] = test system: HaCaT; assay: Cytotoxicity against human HaCaT cells after 72 hrs by MTT assay; type: cell-based; settings: for IC50: Homo sapiens, HaCaT; for IC30: human, hacat; in short: as §2
[15] = Induction of apoptosis in human HaCaT cells assessed as live cells at 25 uM after 72 hrs by annexin-V/propidium iodide staining-based flow cytometric analysis (reference value: 96.8%); type: cell-based; settings: read-out: Activity
[16] = test system: NCI-H460; assay: Induction of apoptosis in human NCI-H460 cells assessed as early apoptotic cells at 25 uM after 72 hrs by annexin-V/propidium iodide staining-based flow cytometric analysis (reference value: 0.3%); type: functional
[17] = test system: NCI-H460; assay: Cytotoxicity against multidrug resistant human NCI-H460 cells after 72 hrs by MTT assay; type: functional, cell-based; settings: NCI-H460, 72 h; in short: as §2
[18] = test system: NCI-H460; assay: Induction of apoptosis in multidrug resistant human NCI-H460 cells assessed as late apoptotic/necrotic cells at 25 uM after 72 hrs by annexin-V/propidium iodide staining-based flow cytometric analysis (reference value: 1%); type: functional
[19] = test system: NCI-H460; assay: Induction of apoptosis in human NCI-H460 cells assessed as live cells at 25 uM after 72 hrs by annexin-V/propidium iodide staining-based flow cytometric analysis (reference value: 98.3%); type: functional
[20] = Selectivity ratio of IC30/IC50 for human HaCaT cells to IC30/IC50 for human NCI-H460 cells; type: ADME, cell-based; settings: HaCaT cells versus NCI-H460 cells
In short: (§3)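 Fold threshold of 1.5 used to call selectivity to cancer cells, resistance, or selectivity to MDR cells.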

[21] = test system: NCI-H460; assay: Selectivity ratio of IC30/IC50 for human NCI-H460 cells to IC30/IC50 for multidrug resistant human NCI-H460 cells; type: functional; in short: as §3
[22] = Selectivity ratio of IC30/IC50 for human HaCaT cells to IC30/IC50 for multidrug resistant human NCI-H460 cells; type: ADME, cell-based; settings: HaCaT cells versus multidrug resistant NCI-H460 cells; in short: as §3
[23] = test system: Kocuria rhizophila; assay: Antibacterial activity against Kocuria rhizophila ATCC 9341 by broth microdilution method; type: functional; settings: DC2201; in short: as §1
[24] = test system: Clostridium sporogenes; assay: Antibacterial activity against Clostridium sporogenes ATCC 19404 by broth microdilution method; type: functional; in short: as §1
[25] = test system: Salmonella enteritidis; assay: Antibacterial activity against Salmonella enterica subsp. enterica serovar Enteritidis ATCC 13076 by broth microdilution method; type: functional; in short: as §1
[26] = test system: Bacillus spizizenii; assay: Antibacterial activity against Bacillus subtilis ATCC 6633 by broth microdilution method; type: functional; in short: as §1
[27] = test system: Escherichia coli; assay: Antibacterial activity against Escherichia coli ATCC 25922 by broth microdilution method; type: functional; in short: as §1
[28] = test system: Staphylococcus aureus; assay: Antibacterial activity against Staphylococcus aureus ATCC 6538 by broth microdilution method; type: functional; in short: as §1
[29] = test system: Micrococcus luteus; assay: Antibacterial activity against Micrococcus luteus ATCC 10240 by broth microdilution method; type: functional; in short: as §1
[30] = test system: Micrococcus luteus; assay: Antibacterial activity against Micrococcus luteus ATCC 4698 by broth microdilution method; type: functional; settings: NCTC 2665; in short: as §1
[31] = test system: Proteus hauseri; assay: Antibacterial activity against Proteus hauseri ATCC 13315 by broth microdilution method; type: functional; in short: as §1
[32] = test system: Pseudomonas aeruginosa; assay: Antibacterial activity against Pseudomonas aeruginosa ATCC 9027 by broth microdilution method; type: functional; in short: as §1

| Compound | MIC [1] | MIC [2] | MIC [3] | IC30 [13] | IC50 [13] | IC50 [14] | IC30 [14] | IC30 [17] | IC50 [17] | selectivity ratio [20] | MIC [23] | MIC [24] | MIC [25] | MIC [26] | MIC [27] | MIC [28] | MIC [29] | MIC [30] | MIC [31] | MIC [32] | also measured |
| --- | --- | --- | --- | --- | --- | --- | --- | --- | --- | --- | --- | --- | --- | --- | --- | --- | --- | --- | --- | --- | --- |
| NYSTATIN | 1350 µM | 2700 µM | 1350 µM |  |  |  |  |  |  |  |  |  |  |  |  |  |  |  |  |  |  |
| CCCCCCCCNC1=CC(=O)C(C[C@]2(C)[C@@H](C)CC[C@]3(C)C(C)=CCC[C@@H]23)=CC1=O |  |  |  | > 100 µM | > 100 µM | > 100 µM | > 100 µM | > 100 µM | > 100 µM |  |  |  |  |  |  |  |  |  |  |  | Activity [4]: inactive; Activity [5]: 0.7%; Activity [6]: 0.1%; Activity [7]: 96.1%; Activity [8]: 3.1%; Activity [9]: 0.3%; Activity [10]: 5.8%; Activity [11]: 0.1%; Activity [12]: 4.6%; viability at 72 h, 25 µM [15]: 93.4%; Activity [16]: 0%; Activity [18]: 0.7%; Activity [19]: 95.1% |
| CCCCNC1=CC(=O)C(C[C@]2(C)[C@@H](C)CC[C@]3(C)C(C)=CCC[C@@H]23)=CC1=O |  |  |  | 91 µM | > 100 µM | > 100 µM | 86 µM | 24 µM | > 100 µM | ≤ 1.5 |  |  |  |  |  |  |  |  |  |  | selectivity ratio [21]: <=1.5; selectivity ratio [22]: ≤ 1.5 |
| CNC1=CC(=O)C(C(C)(C)C)=CC1=O | 1620 µM (≈ 313 µg/mL) | 1620 µM (≈ 313 µg/mL) | 51 µM (≈ 9.86 µg/mL) | 34 µM | 63 µM | 28 µM | 17 µM | 31 µM | 58 µM |  | 409 µM (≈ 79 µg/mL) | 813 µM (≈ 157 µg/mL) | 813 µM (≈ 157 µg/mL) | 813 µM (≈ 157 µg/mL) | 104 µM (≈ 20.1 µg/mL) | 25 µM (≈ 4.83 µg/mL) | 103 µM (≈ 19.9 µg/mL) | 831 µM (≈ 161 µg/mL) | 813 µM (≈ 157 µg/mL) | 1620 µM (≈ 313 µg/mL) |  |
| CCNC1=CC(=O)C(C(C)(C)C)=CC1=O | 3020 µM (≈ 626 µg/mL) | 1510 µM (≈ 313 µg/mL) | 381 µM (≈ 79 µg/mL) | 45 µM | 64 µM | 75 µM | 50 µM | 45 µM | 65 µM |  | 758 µM (≈ 157 µg/mL) | 1510 µM (≈ 313 µg/mL) | 758 µM (≈ 157 µg/mL) | 1510 µM (≈ 313 µg/mL) | 188 µM (≈ 39 µg/mL) | 96 µM (≈ 19.9 µg/mL) | 48 µM (≈ 9.95 µg/mL) | 1510 µM (≈ 313 µg/mL) | 1510 µM (≈ 313 µg/mL) | 3020 µM (≈ 626 µg/mL) |  |
| CCNC1=CC(=O)C=C(C(C)(C)C)C1=O | 1510 µM (≈ 313 µg/mL) | 1510 µM (≈ 313 µg/mL) | 48 µM (≈ 9.95 µg/mL) | 4 µM | 13 µM | 30 µM | 22 µM | 5 µM | 14 µM | ≤ 1.5 | 381 µM (≈ 79 µg/mL) | 758 µM (≈ 157 µg/mL) | 381 µM (≈ 79 µg/mL) | 758 µM (≈ 157 µg/mL) | 24 µM (≈ 4.97 µg/mL) | 24 µM (≈ 4.97 µg/mL) | 24 µM (≈ 4.97 µg/mL) | 758 µM (≈ 157 µg/mL) | 758 µM (≈ 157 µg/mL) | 758 µM (≈ 157 µg/mL) | selectivity ratio [22]: ≤ 1.5 |
